Test results as given in ChEMBL document CHEMBL1145811, “Synthesis and antibacterial activity of a novel series of acylides: 3-O-(3-pyridyl)acetylerythromycin A derivatives” (J Med Chem, 2003).
Values after ≈ are worked out from the molar mass of the structure shown.

Key:
Type in all cases: functional
[1] = tested on: Haemophilus influenzae; experiment: In vitro minimum inhibitory concentration for antibacterial activity against Haemophilus influenzae ATCC 43095 (ampicillin-susceptible strain that does not produce beta-lactamase)
Procedure, shortened: (§1)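 Agar dilution MIC determined by the Japan Society of Chemotherapy standard method for aerobic bacteria.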

[2] = tested on: Streptococcus pneumoniae; experiment: In vitro minimum inhibitory concentration for antibacterial activity against Streptococcus pneumoniae 210 (efflux-resistant strain encoded by the mef(A) gene); procedure, shortened: as §1
[3] = tested on: Staphylococcus aureus; experiment: In vitro minimum inhibitory concentration for antibacterial activity against Staphylococcus aureus SR138 (constitutively MLSb-resistant strain encoded by the erm(A) gene); procedure, shortened: as §1
[4] = tested on: Streptococcus pneumoniae; experiment: In vitro minimum inhibitory concentration for antibacterial activity against erythromycin-susceptible strain Streptococcus pneumoniae IID553
Procedure, shortened: (§2)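 MIC by agar dilution following the Japan Society of Chemotherapy standard method for aerobic bacteria. S. aureus 209P-JC and S. pneumoniae IID553 are erythromycin-susceptible strains.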

[5] = tested on: Streptococcus pneumoniae; experiment: In vitro minimum inhibitory concentration for antibacterial activity against Streptococcus pneumoniae 211 (MLSb-resistant strain encoded by the erm(B) gene); procedure, shortened: as §1
[6] = tested on: Staphylococcus aureus; experiment: In vitro minimum inhibitory concentration for antibacterial activity against Staphylococcus aureus B1 (inducibly MLSb-resistant strain encoded by the erm(C) gene); procedure, shortened: as §1
[7] = tested on: Haemophilus influenzae; experiment: In vitro minimum inhibitory concentration for antibacterial activity against Haemophilus influenzae ATCC 33533 (ampicillin-resistant strain that produces beta-lactamase); procedure, shortened: as §1
[8] = tested on: Staphylococcus aureus; experiment: In vitro minimum inhibitory concentration for antibacterial activity against erythromycin-susceptible strain Staphylococcus aureus […]; procedure, shortened: as §2

Structure (SMILES)	MIC [1] [µg/mL]	MIC [2] [µg/mL]	MIC [3] [µg/mL]	MIC [4] [µg/mL]	MIC [5] [µg/mL]	MIC [6] [µg/mL]	MIC [7] [µg/mL]	MIC [8] [µg/mL]
CC[C@H]1OC(=O)[C@H](C)[C@@H](OC(=O)Cc2ccccc2OC)[C@H](C)[C@@H](OC2O[C@H](C)C[C@H](N(C)C)[C@H]2O)[C@@](C)(OC)C[C@@H](C)C(=O)[C@H](C)[C@@H](O)[C@]1(C)O (stereo partly drawn)	> 100	1.56 (≈ 2.11 µM)	> 100	1.56 (≈ 2.11 µM)	> 100	12.5 (≈ 16.9 µM)	100 (≈ 136 µM)	3.13 (≈ 4.24 µM)
CC[C@H]1OC(=O)[C@H](C)[C@@H](OC(=O)Cc2ccncc2)[C@H](C)[C@@H](OC2O[C@H](C)C[C@H](N(C)C)[C@H]2O)[C@@]2(C)C[C@@H](C)[C@H](OC(=O)O2)[C@H](C)[C@H]2OC(=O)O[C@@]21C (stereo partly drawn)	12.5 (≈ 16.7 µM)	0.2 (≈ 0.267 µM)	> 100	0.05 (≈ 0.0668 µM)	> 100	0.39 (≈ 0.521 µM)	6.25 (≈ 8.35 µM)	0.2 (≈ 0.267 µM)
CC[C@H]1OC(=O)[C@H](C)[C@@H](OC(=O)Cc2cccnc2)[C@H](C)[C@@H](OC2O[C@H](C)C[C@H](N(C)C)[C@H]2O)[C@@](C)(O)C[C@@H](C)CN(C)[C@H](C)[C@@H](O)[C@]1(C)O (stereo partly drawn)	1.56 (≈ 2.2 µM)	0.78 (≈ 1.1 µM)	> 100	0.78 (≈ 1.1 µM)	> 100	6.25 (≈ 8.8 µM)	1.56 (≈ 2.2 µM)	3.13 (≈ 4.41 µM)
CC[C@H]1OC(=O)[C@H](C)[C@@H](OC(=O)Cc2cccnc2)[C@H](C)[C@@H](OC2O[C@H](C)C[C@H](N(C)C)[C@H]2O)[C@@](C)(O)C[C@@H](C)C(=O)[C@H](C)[C@@H](O)[C@]1(C)O (stereo partly drawn)	12.5 (≈ 18 µM)	0.78 (≈ 1.12 µM)	> 100	0.2 (≈ 0.288 µM)	> 100	6.25 (≈ 8.99 µM)	12.5 (≈ 18 µM)	1.56 (≈ 2.25 µM)
CC[C@H]1OC(=O)[C@H](C)[C@@H](OC(=O)Cc2ccccc2[N+](=O)[O-])[C@H](C)[C@@H](OC2O[C@H](C)C[C@H](N(C)C)[C@H]2O)[C@@](C)(OC)C[C@@H](C)C(=O)[C@H](C)[C@@H](O)[C@]1(C)O (stereo partly drawn)	50 (≈ 66.4 µM)	0.2 (≈ 0.266 µM)	> 100	0.2 (≈ 0.266 µM)	> 100	0.78 (≈ 1.04 µM)	50 (≈ 66.4 µM)	0.39 (≈ 0.518 µM)
CC[C@H]1OC(=O)[C@H](C)[C@@H](OC(=O)Cc2cccc(OC)c2)[C@H](C)[C@@H](OC2O[C@H](C)C[C@H](N(C)C)[C@H]2O)[C@@](C)(OC)C[C@@H](C)C(=O)[C@H](C)[C@@H](O)[C@]1(C)O (stereo partly drawn)	50 (≈ 67.8 µM)	0.39 (≈ 0.529 µM)	> 100	0.39 (≈ 0.529 µM)	> 100	3.13 (≈ 4.24 µM)	25 (≈ 33.9 µM)	1.56 (≈ 2.11 µM)
CC[C@H]1OC(=O)[C@H](C)[C@@H](OC(=O)Cc2cccnc2)[C@H](C)[C@@H](OC2O[C@H](C)C[C@H](N(C)C)[C@H]2O)[C@@](C)(OC)C[C@@H](C)/C(=N\O)[C@H](C)[C@@H](O)[C@]1(C)O (stereo partly drawn)	12.5 (≈ 17.3 µM)	0.39 (≈ 0.539 µM)	> 100	0.2 (≈ 0.276 µM)	> 100	1.56 (≈ 2.15 µM)	12.5 (≈ 17.3 µM)	0.78 (≈ 1.08 µM)
CC[C@H]1OC(=O)[C@H](C)[C@@H](OC2C[C@@](C)(OC)[C@@H](O)[C@H](C)O2)[C@H](C)[C@@H](OC2O[C@H](C)C[C@H](N(C)C)[C@H]2O)[C@@]2(C)C[C@@H](C)[C@H](OC(=O)O2)[C@H](C)[C@H]2OC(=O)O[C@@]21C (stereo partly drawn)	1.56 (≈ 1.98 µM)	0.39 (≈ 0.495 µM)	> 100	0.1 (≈ 0.127 µM)	> 100	> 100	1.56 (≈ 1.98 µM)	0.1 (≈ 0.127 µM)
CC[C@H]1OC(=O)[C@H](C)[C@@H](OC(=O)Cc2cccnc2)[C@H](C)[C@@H](OC2O[C@H](C)C[C@H](N(C)C)[C@H]2O)[C@@](C)(O)C[C@@H](C)[C@H](O)[C@H](C)[C@H]2OC(=O)O[C@@]21C (stereo partly drawn)	3.13 (≈ 4.33 µM)	0.2 (≈ 0.277 µM)	> 100	0.1 (≈ 0.138 µM)	> 100	0.78 (≈ 1.08 µM)	6.25 (≈ 8.65 µM)	0.78 (≈ 1.08 µM)
CC[C@H]1OC(=O)[C@H](C)[C@@H](OC(=O)CCc2cccc(OC)c2)[C@H](C)[C@@H](OC2O[C@H](C)C[C@H](N(C)C)[C@H]2O)[C@@](C)(OC)C[C@@H](C)C(=O)[C@H](C)[C@@H](O)[C@]1(C)O (stereo partly drawn)	100 (≈ 133 µM)	0.78 (≈ 1.04 µM)	> 100	0.78 (≈ 1.04 µM)	> 100	3.13 (≈ 4.16 µM)	100 (≈ 133 µM)	3.13 (≈ 4.16 µM)
CC[C@H]1OC(=O)[C@H](C)[C@@H](OC(=O)Cc2cccnc2)[C@H](C)[C@@H](OC2O[C@H](C)C[C@H](N(C)C)[C@H]2O)[C@@](C)(O)C[C@@H](C)[C@@H]2OC(=O)O[C@H]([C@H]2C)[C@]1(C)O (stereo partly drawn)	12.5 (≈ 17.3 µM)	0.39 (≈ 0.54 µM)	> 100	0.1 (≈ 0.138 µM)	> 100	1.56 (≈ 2.16 µM)	6.25 (≈ 8.65 µM)	0.78 (≈ 1.08 µM)
